In ChEMBL document CHEMBL1131325, “Synthesis and antiviral evaluation of certain novel pyrazinoic acid C-nucleosides” (J Med Chem, 1998):

How the values were obtained:
[1] = test system: HFF; experiment: Cytotoxicity for the compound was determined in uninfected stationary human foreskin fibroblasts (HFF) cells.; type: functional, cell-based
In short: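 Stationary HFF monolayers not affected by virus in the HCMV plaque assay were examined microscopically for cytotoxicity. Visual scoring was done at the time of plaque enumeration, after 10–12 days at 37 °C. IC50 came from regression against log concentration.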

[2] = test system: Human betaherpesvirus 5; experiment: Compound was evaluated for antiviral activity by their capacity to inhibit replication of HCMV virus; type: functional, organism-based
In short: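 Towne strain HCMV (plaque-purified isolate P₀) plaque reduction in HFF cells in 24-well dishes, ~100 pfu/cm² cell sheet. After adsorption, compound in growth medium was added at 4–8 concentrations in duplicate wells. Incubation was 10–12 days at 37 °C, then crystal violet fixation/staining and microscopic plaque counts. IC50 came from linear regression of % plaque reduction vs. log concentration. Ganciclovir served as positive control.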

[3] = test system: KB; experiment: Cytotoxicity for the compound was determined by the inhibition of the growing KB cells.; type: functional, cell-based; conditions: Homo sapiens
In short: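 KB cell growth was measured over two population doublings. Cells were plated at 3000–5000/well, cultured overnight, then compound was added in quadruplicate at 6–8 concentrations for 48 h at 37 °C in CO₂. Cells were fixed in 95% ethanol, stained with 0.1% crystal violet, eluted with 0.1 N HCl/ethanol and read at 570 nm. IC50 came from regression vs. log concentration. The positive control was 2-acetylpyridine thiosemicarbazone.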

[4] = test system: Human alphaherpesvirus 1; experiment: Compound was evaluated for the antiviral activity by their capacity to inhibit the replication of HSV-1 virus; type: functional, organism-based
In short: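 HSV-1 (KOS strain) ELISA in BSC-1 cells, 10 000 cells/well in MEM(E) + 10% calf serum, after overnight culture at 37 °C. Drug was added in quadruplicate with 100 pfu/well virus and incubated 3 days at 37 °C. Detection used HRP-conjugated rabbit anti-HSV-1 with TMB substrate, read at 450/570 nm. IC50 came from regression of % absorbance reduction vs. log concentration. Acyclovir was the positive control.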

Row | IC50 [2] | IC50 [4] | Structure (SMILES) | IC50 [1] | IC50 [3]
1 | 70 µM | – | OC[C@H]1O[C@@H](c2ncc(Cl)nc2Cl)[C@H](O)[C@@H]1O | > 100 µM | –
2 | > 100 µM | > 100 µM | NC(=O)c1nc([C@@H]2O[C@H](CO)[C@@H](O)[C@H]2O)c(N)nc1Cl | > 100 µM | > 100 µM
3 | > 100 µM | > 100 µM | CCOC(=O)c1nc([C@@H]2O[C@H](CO)[C@@H](O)[C@H]2O)c(N)nc1Cl | > 100 µM | > 100 µM
4 | – | 1.8 µM | Nc1nc2c(ncn2COC(CO)CO)c(=O)[nH]1 [GANCICLOVIR] | > 100 µM | > 100 µM
5 | 3.2 µM | 20 µM | CCOC(=O)c1nc([C@@H]2O[C@H](CO)[C@@H](O)[C@H]2O)c(Cl)nc1Cl | 3.2 µM | 20 µM
6 | > 100 µM | > 100 µM | CCOc1nc(Cl)c(C(N)=O)nc1[C@@H]1O[C@H](CO)[C@@H](O)[C@H]1O | > 100 µM | > 100 µM
7 | > 100 µM | > 100 µM | CCOC(=O)c1nc([C@@H]2O[C@H](CO)[C@@H](O)[C@H]2O)c(NC)nc1Cl | > 100 µM | > 100 µM
8 | > 100 µM | > 100 µM | COc1nc(Cl)c(C(N)=O)nc1[C@@H]1O[C@H](CO)[C@@H](O)[C@H]1O | > 100 µM | > 100 µM
